Measured values gathered from unrelated publications.
Protocols differ between the studies behind these lines. pEC50, pIC50: −log10 of the molar value.
Read-out: cell growth or viability

Compound	cell line	technique	tested at	time	notes	quantity	result
O=C1CC[C@@H](COc2ccc(C(=O)C(Cl)Cl)cc2[N+](=O)[O-])N1	NCI-H1975	MTT	2.5 µM			inhibition	96.7%
COc1cc2c3c(n(CCCNCCO)c(=O)c2cc1OC)-c1nc2c(cc1C3=O)OCO2	SF-539	SRB		48 h		GI50	1000 nM
C=CC(=O)NC1CCN(c2ncc3ncnc(Nc4ccc(Oc5ccc6c(c5)ncn6C)c(C)c4)c3n2)CC1	NCI-H322					pEC50	6.33
C#Cc1cccc(Nc2ncnc3cc(OCCOC)c(OCCOC)cc23)c1	NCI-H1975	MTT		72 h		pIC50	4.26
CC1(CN)CCN(c2cnc3c(Sc4ccncc4Cl)n[nH]c3n2)CC1	NCI-H1975			96 h		pIC50	5.18
C=CC(=O)Nc1cc(Nc2nccc(-c3cn(C)c4ccccc34)n2)c(OC)cc1N(C)CCN(C)C	NCI-H1975	MTT		72 h		pIC50	4.53
NC(=O)c1ccc(Oc2ccc(C(=O)C(Cl)Cl)cc2[N+](=O)[O-])cc1	NCI-H1975	MTT	2.5 µM			inhibition	97.2%
Cc1ncc(CN2CCc3ccccc3C2)c2cc(C(=O)c3ccc4c(c3)OCCO4)oc12	NCI-H1975	MTT		72 h		pIC50	4.53
C=C(F)C(=O)N1CCN(c2nc(OC[C@@H]3CCCN3C)nc3c2CCN(c2cccc4cccc(Cl)c24)C3)C[C@@H]1CC#N	SW1463	ATP luminescence			3D culture	pIC50	8.37
CC(C)c1ccccc1[C@@H]1CCCN1C1CC2(CCN(c3ccc(C(=O)NS(=O)(=O)c4ccc(NC[C@H]5CC[C@](C)(O)CC5)c([N+](=O)[O-])c4)c(Oc4cnc5[nH]ccc5c4)c3)CC2)C1	Rec1	ATP luminescence		48 h		pIC50	6.74
O=C(c1ccc(Oc2ccc(OCc3ccccc3)cc2)c([N+](=O)[O-])c1)C(Cl)Cl	NCI-H1975	MTT	2.5 µM			inhibition	95.2%
O=C(NO)c1ccc(CNc2nc3cccc(-c4ccc5c(c4)OCO5)n3n2)cc1	NCI-H322M	SRB				GI50	600 nM
CC(C)Oc1ccc(S(=O)(=O)c2ccc(Oc3cc(OCC(N)=O)c(C(=O)C(Cl)Cl)cc3[N+](=O)[O-])cc2)cc1	NCI-H1975	MTT		72 h		pIC50	6.52
C=CC(=O)N1CCN(c2nc(=O)n(-c3c(C)ccnc3C(C)C)c3nc(-c4c(O)cccc4F)c(F)cc23)[C@@H](C)C1	SW1463	ATP luminescence				pIC50	6.88
Cc1ccc2c(-c3cc4c(CNCc5cccnc5)cnc(C)c4o3)cc(=O)oc2c1C	NCI-H1975	MTT		72 h		pIC50	4.36
CC(=O)Nc1ccc(Oc2ccc(C(=O)C(Cl)Cl)cc2[N+](=O)[O-])cc1	NCI-H1975	MTT	2.5 µM			inhibition	88.3%
